The test system of assay [1] is Corpus cavernosum. Kind of assay: Induction of smooth muscle relaxation in male albino rat corpus-cavernosum assessed as reduction in phenylephrine-induced contraction. Format: functional, tissue-based.
For assay [2], the system named is Corpus cavernosum. Briefly: Induction of smooth muscle relaxation in male albino rat corpus-cavernosum assessed as reduction in phenylephrine-induced contraction relative to sildenafil. Format: functional. An outline of the steps: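 Isolated penile corpus cavernosum strips from adult male albino rats anaesthetized with sodium pentobarbital (50mg/kg, i.v.), held in Krebs-Henseleit solution at 37°C aerated with carbogen under 1g initial tension. Equilibrated ~90 min with solution renewed every 15 min. Cumulative concentration-response curves in phenylephrine-contracted tissue, recorded isometrically.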

The target of assay [3] is cGMP-specific 3',5'-cyclic phosphodiesterase (Homo sapiens, UniProt O76074). Briefly: Inhibition of PDE5 (unknown origin).

From ChEMBL document CHEMBL4725271, “Design and synthesis of pyrazolo[3,4-d]pyrimidinone derivatives: Discovery of selective phosphodiesterase-5 inhibitors” (Bioorg Med Chem Lett, 2020) come the findings set out here.

The structures appear in SMILES notation.

Consider `CCCCOc1ccccc1-c1nc2c(cnn2-c2ccc(Br)cc2)c(=O)[nH]1`, for which, in the assay with Corpus cavernosum [1], the concentration for a half-maximal effect (EC50) was 4.89 nM. Also, the Emax in the assay with Corpus cavernosum [2] came out at 160%. As for `COCCCNC(=O)c1cnc(OCc2ccccn2)nc1NCc1ccc(OC)c(Cl)c1`, the IC50 in assay [3] was found to be 15 nM. For `CCCOc1ccccc1-c1nc2c(cnn2-c2ccc(Br)cc2)c(=O)[nH]1`, in the assay with Corpus cavernosum [1], the half-maximal effective concentration (EC50) was 830 nM. Further, in the assay on Corpus cavernosum [2], the maximum response (Emax) amounted to 140%.

Turning to `O=C(O)c1ccccc1OCc1nc2c(cnn2-c2ccccc2)c(=O)[nH]1`, the EC50 in the assay on Corpus cavernosum [1] was 223 nM.

In the case of `COC(=O)c1ccccc1OCc1nc2c(cnn2-c2ccccc2)c(=O)[nH]1`, the EC50 with Corpus cavernosum [1] is 100 nM. For the same molecule, in the assay on Corpus cavernosum [2], the maximal effect (Emax) was 130%. In the case of `Nc1ccccc1NCc1nc2c(cnn2-c2ccccc2)c(=O)[nH]1`, in the assay on Corpus cavernosum [1], the half-maximal effective concentration (EC50) is 6800 nM. For the same molecule, the Emax with Corpus cavernosum [2] was 113%. For `O=c1[nH]c(-c2ccccc2O)nc2c1cnn2-c1ccc(Br)cc1`, in that order: 338 nM and 167%.

The molecule `COc1ccc(CNc2nc(N3CCC[C@H]3CO)ncc2C(=O)N[C@H]2CC[C@H](O)CC2)cc1Cl` showed an IC50 in assay [3] of 1.8 nM. `COc1ccc(CNc2nc(OCc3ccccn3)ncc2C(=O)NCCN2CCOCC2)cc1Cl` yielded a half-maximal inhibitory concentration (IC50) in assay [3] of 5.6 nM. `COc1ccc(CNc2nc(OCc3ccccn3)ncc2C(=O)NCCCO)cc1Cl` yielded an IC50 in assay [3] of 13 nM. The same measure, in the same setting: the figure for `COc1ccc(CNc2nc(OCc3ccccn3)ncc2C(=O)N[C@H]2CC[C@@H](O)CC2)cc1Cl` is 3.5 nM; for `COc1ccc(CNc2nc(N3CCC[C@H]3CO)ncc2C(=O)NC[C@@H]2CN(C)CCO2)cc1Cl` it is 6.1 nM. With `O=c1[nH]c(CNc2ccccc2O)nc2c1cnn2-c1ccc(Br)cc1`, the EC50 with Corpus cavernosum [1] is 5050 nM. The Emax in the assay on Corpus cavernosum [2] was 133%. For `COc1ccc(CN=c2[nH]c(N3CCC[C@H]3CO)ncc2C(=O)NCc2ncccn2)cc1Cl` (stereo in doubt; T6), in assay [3], the IC50 is 5.2 nM. Take `O=c1[nH]c(-c2ccccc2O)nc2c1cnn2-c1ccccc1`: the EC50 in the assay with Corpus cavernosum [1] is 500 nM. Moreover, the maximum response (Emax) in the assay with Corpus cavernosum [2] is 93%. Consider `COc1ccc(CNc2nc(N3CCC[C@H]3CO)ncc2C(=O)NCCCO)cc1Cl`, for which, in assay [3], the concentration for half-maximal inhibition (IC50) was 6.6 nM. Consider `COc1ccc(CNc2nc(N(C)CCO)ncc2C(=O)NCc2ccccn2)cc1Cl`, for which, in assay [3], the half-inhibitory concentration (IC50) amounted to 32 nM. This IC50 lies about 4.8-fold higher than the previous one. Still for that read-out and setting: the figure for `COc1ccc(CNc2nc(N3CCCC[C@H]3CO)ncc2C(=O)NCc2ncccn2)cc1Cl` is 63 nM; for `COc1ccc(CNc2nc(N3Cc4ccccc4C[C@@H]3CO)ncc2C(=O)NCc2ccccn2)cc1Cl` it is 6.5 nM; for `COc1ccc(CNc2nc(OCc3ccccn3)ncc2C(=O)OCc2ncccn2)cc1Cl` it is 4.2 nM. `COc1ccc(CNc2nc(N3CCC(O)CC3)ncc2C(=O)NCc2ccccn2)cc1Cl` registered a 50% inhibitory concentration (IC50) in assay [3] of 59 nM. Same read-out and setting: under `COc1ccc(CNc2nc(N3CCO[C@H](CO)C3)ncc2C(=O)NCc2ccccn2)cc1Cl` stands 32 nM; under `COc1ccc(CNc2nc(OCc3ccccn3)ncc2C(=O)OCc2ccccn2)cc1Cl`, 2.1 nM. Take `CCCOc1ccccc1-c1nc2c(cnn2-c2ccccc2)c(=O)[nH]1`: the 50% effective concentration (EC50) with Corpus cavernosum [1] is 234 nM. In addition, in the assay on Corpus cavernosum [2], the maximum response (Emax) came out at 150%.

`COc1ccc(CNc2nc(OCc3ccccn3)ncc2C(=O)NCCCCO)cc1Cl` yielded an IC50 in assay [3] of 12 nM. This counts as double-digit nanomolar. `CC(C)Oc1ccccc1-c1nc2c(cnn2-c2ccccc2)c(=O)[nH]1`: in the assay on Corpus cavernosum [1], the concentration for a half-maximal effect (EC50) was 500 nM. Moreover, the Emax in the assay on Corpus cavernosum [2] is 130%.

For the molecule `CCCCOc1ccccc1-c1nc2c(cnn2-c2ccccc2)c(=O)[nH]1`, in the assay on Corpus cavernosum [1], the EC50 was 630 nM. Also, the maximal response (Emax) in the assay with Corpus cavernosum [2] amounted to 170%. With `COc1ccc(CN(C)c2nc(OCc3ccccn3)ncc2C(=O)NCc2ccccn2)cc1Cl`, in assay [3], the IC50 was found to be 85 nM.

On to `O=c1[nH]c(CNc2ccccc2O)nc2c1cnn2-c1ccccc1`, for which the EC50 in the assay on Corpus cavernosum [1] was 250 nM. In addition, in the assay with Corpus cavernosum [2], the Emax was 125%.

`COc1ccc(CNc2nc(OCc3ccccn3)ncc2C(=O)Nc2ncccn2)cc1Cl` displayed an IC50 in assay [3] of 12 nM. This lies in the double-digit nanomolar range. Same read-out and setting: the figure for `COc1ccc(CNc2nc(OCc3ccccn3)ncc2C(=O)NCc2ccccn2)cc1Cl` is 2.7 nM. In the case of `CC(C)Oc1ccccc1-c1nc2c(cnn2-c2ccc(Br)cc2)c(=O)[nH]1`, the concentration giving a half-maximal response (EC50) in the assay with Corpus cavernosum [1] was 280 nM.

With `COc1ccc(CN=c2[nH]c(N3CCC[C@H]3CO)ncc2C(=O)NCc2ncccn2)cc1Cl` (stereo in doubt; T5), the IC50 in assay [3] was 25 nM.

The molecule `COc1ccc(CNc2nc(N3CCC[C@@H]3CO)ncc2C(=O)NCc2ccccn2)cc1Cl` had an IC50 in assay [3] of 1.2 nM.

As for `Nc1ccccc1NCc1nc2c(cnn2-c2ccc(Br)cc2)c(=O)[nH]1`, in the assay with Corpus cavernosum [1], the EC50 was 707 nM. In addition, the maximal response (Emax) in the assay with Corpus cavernosum [2] was determined as 148%. In turn, `COc1ccc(CNc2nc(N3CCCC[C@H]3CO)ncc2C(=O)NCc2ccccn2)cc1Cl` gave a half-maximal inhibitory concentration (IC50) in assay [3] of 54 nM. This counts as double-digit nanomolar.

The term EC50 denotes the concentration that produces a half-maximal response. In general, Emax refers to the maximal effect, on the per cent scale that the assay sets. The IC50 is the concentration needed to halve the response being measured. Read a high IC50 as a need for much substance.
